A value given as a limit tells only on which side of the number the result lay.

In series [1] the test system is Rattus norvegicus. Briefly: Antiplatelet activity in Wistar rat assessed as inhibition of ADP-induced platelet aggregation at 3 mg/kg, po measured after 2 hrs by Born's method. In kind it is functional. Further details: scale not given: the % may be the effect or the level left; call rule not given here. The gist of the method:
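Oral dosing at 3 mg/kg, CMC as vehicle, groups of 10 rats. At 2 h the rats were anesthetized with pentobarbital sodium and blood was drawn from the abdominal aorta. Ex vivo aggregation was induced with ADP 1.2 μM and read on an aggregometer (Born's method). Values are mean ± SD, n = 10, statistics versus vehicle.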

Series [2] concerns Rattus norvegicus. Description: Tmax in Sprague-Dawley rat assessed as clopidogrel thioacetate level at 24 umol/kg, po. Conditions: in vivo. In kind it is ADME, organism-based.
The subject of series [3] is Liver microsomes. Briefly: Drug metabolism in rat liver microsomes assessed as NADPH-dependent active metabolite glutathione adducts 1 formation at 20 uM after 30 mins by LC-MS/MS analysis. The format is ADME, Microsome. Conditions: 0.5 h. The gist of the method: (§1)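 Pooled SD rat liver microsomes (1.0 mg/mL protein) with compound 20 μM (diluted from 10 mM DMSO stock), NADPH 1.0 mM and glutathione 10 mM in 100 mM potassium phosphate pH 7.4. Incubated 30 min at 37 °C; controls lacked NADPH. Quenched with ice-cold 10% TCA and centrifuged. Supernatant analysed by LC-MS/MS (phenyl column, positive ESI), monitoring AMGS adducts at m/z 661 (SIM).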
(Microsomes from liver hold many membrane-bound enzymes, among them those of drug oxidation.)

Series [4] concerns Liver microsomes. Briefly: Drug metabolism in rat liver microsomes assessed as NADPH-dependent active metabolite glutathione adducts formation at 20 uM after 30 mins by LC-MS/MS analysis in presence of NADPH and GSH. Conditions: 0.5 h. In kind it is ADME, Microsome. The method in brief:
as §1

For series [5], the system named is Liver microsomes. Briefly: Drug metabolism in rat liver microsomes assessed as NADPH-dependent active metabolite glutathione adducts 2 formation at 20 uM after 30 mins by LC-MS/MS analysis. In kind it is ADME, Microsome. Conditions: 0.5 h. The gist of the method:
as §1

Series [6] relates to Liver microsomes. Description: Drug metabolism in rat liver microsomes assessed as NADPH-dependent active metabolite glutathione adducts 3 formation at 20 uM after 30 mins by LC-MS/MS analysis. Conditions: 0.5 h. In kind it is ADME, Microsome. The gist of the method: as §1
The test system of series [7] is Rattus norvegicus. Briefly: AUC (0 to infinity) in Sprague-Dawley rat […] at 24 umol/kg, po. Further details: dose 24 umol/kg, route oral, time infinity. Conditions: in vivo. The format is ADME, organism-based, Plasma.
Series [8] concerns Rattus norvegicus. Briefly: Half life in Sprague-Dawley rat assessed as clopidogrel thioacetate level at 24 umol/kg, po. The format is ADME, organism-based. Conditions: in vivo.
For series [9], the system named is Rattus norvegicus. Briefly: Cmax in Sprague-Dawley rat assessed as clopidogrel thioacetate level at 24 umol/kg, po. In kind it is ADME, organism-based. Further details: dose 24 umol/kg, route oral. Conditions: in vivo.
Series [10] has as its system Liver microsomes. Briefly: Drug metabolism in rat liver microsomes assessed as NADPH-dependent active metabolite glutathione adducts 4 formation at 20 uM after 30 mins by LC-MS/MS analysis. The format is ADME, Microsome. Conditions: 0.5 h. The gist of the method: as §1
For series [11], the system named is Mus musculus. Description: Toxicity in mouse assessed as tissue injury at 5000 mg/kg, po measured after 14 days. In kind it is organism-based. Further details: dose 5000 mg/kg, route oral. Conditions: in vivo, 336 h. The gist of the method: (§2)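 Single-dose study in a GLP laboratory. Deaths were recorded, and the liver and other organs were assessed for injury or adverse effects.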

The nature of series [12]: Toxicity in beagle dog assessed as maximum tolerated dose. Conditions: in vivo. The format is organism-based, Canis lupus familiaris. The gist of the method: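 Single-dose oral study in beagle dogs, run in a GLP laboratory. Both the no-observed-adverse-effect level and the maximal tolerated dose were determined.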
Series [13] is described as follows: Toxicity in beagle dog assessed as no-observed adverse effect level. In kind it is organism-based, Canis lupus familiaris. Conditions: in vivo.
The subject of series [14] is Mus musculus. Briefly: Toxicity in mouse assessed as liver injury at 5000 mg/kg, po measured after 14 days. Conditions: in vivo, 336 h. The format is organism-based. Further details: dose 5000 mg/kg, route oral. The method in brief:
as §2

In series [15] the test system is Mus musculus. Briefly: Toxicity in mouse assessed as mortality at 5000 mg/kg, po measured after 14 days. The format is organism-based. Further details: dose 5000 mg/kg, route oral. Conditions: in vivo, 336 h. The method in brief: as §2

Take `CCC(=O)Oc1cc2c(s1)CCN([C@H](C(=O)OC)c1ccccc1Cl)C2`: in the series with Rattus norvegicus [1], the Activity came to 46.7%.

On to `CCCC(=O)Oc1cc2c(s1)CCN([C@H](C(=O)OC)c1ccccc1Cl)C2`, for which the Activity in the series with Rattus norvegicus [1] is 52.8%.

Regarding `COC(=O)[C@H](c1ccccc1Cl)N1CCc2sc(OC(=O)C(C)(C)C)cc2C1`, the Activity in the series on Rattus norvegicus [1] came to 63.4%.

For `CCC(C)(C)C(=O)Oc1cc2c(s1)CCN([C@H](C(=O)OC)c1ccccc1Cl)C2`, the Activity with Rattus norvegicus [1] was 70%.

As for `COC(=O)[C@H](c1ccccc1Cl)N1CCc2sc(OC(=O)c3ccccc3)cc2C1`, the Activity in the series on Rattus norvegicus [1] is given as 60.1%.

For the compound `COC(=O)[C@H](c1ccccc1Cl)N1CCc2sc(OC(=O)c3ccc([N+](=O)[O-])cc3)cc2C1`, the Activity in the series with Rattus norvegicus [1] turned out to be 75.6%.

Turning to `COC(=O)[C@H](c1ccccc1Cl)N1CCc2sc(OC(=O)c3ccc(OC)cc3)cc2C1`, the Activity in the series with Rattus norvegicus [1] stood at 82.6%.

As to `COC(=O)[C@H](c1ccccc1Cl)N1CCc2sc(OC(=O)c3ccccc3OC(C)=O)cc2C1`, in the series on Rattus norvegicus [1], the Activity is 77.9%.

Consider `COC(=O)[C@H](c1ccccc1Cl)N1CCc2sc(OC(=O)Cc3ccccc3)cc2C1`, for which the Activity in the series on Rattus norvegicus [1] is 53.8%.

With `COC(=O)[C@H](c1ccccc1Cl)N1CCc2sc(OC(=O)/C=C/c3ccccc3)cc2C1`, in the series on Rattus norvegicus [1], the Activity came out at 84.7%.

As for `COC(=O)[C@H](c1ccccc1Cl)N1CCc2sc(OC(=O)c3cccnc3)cc2C1`, the Activity with Rattus norvegicus [1] worked out at 45.1%.

Consider `COC(=O)Oc1cc2c(s1)CCN([C@H](C(=O)OC)c1ccccc1Cl)C2`, for which the Activity in the series on Rattus norvegicus [1] came out at 38.6%.

With `CCOC(=O)Oc1cc2c(s1)CCN([C@H](C(=O)OC)c1ccccc1Cl)C2`, the Activity in the series with Rattus norvegicus [1] is recorded as 53%.

As for `COC(=O)[C@H](c1ccccc1Cl)N1CCc2sc(OC(=O)OC(C)C)cc2C1`, the Activity with Rattus norvegicus [1] was 50.2%.

As to `COC(=O)[C@H](c1ccccc1Cl)N1CCc2sc(OC(=O)OCC(C)C)cc2C1`, in the series with Rattus norvegicus [1], the Activity stood at 65.6%.

Consider `COC(=O)[C@H](c1ccccc1Cl)N1CCc2sc(OC(=O)OCc3ccccc3)cc2C1`, for which the Activity in the series with Rattus norvegicus [1] is on record as 72.2%.

With `COC(=O)[C@H](c1ccccc1Cl)N1CCc2sc(OC(=O)COc3ccccc3)cc2C1`, the Activity in the series on Rattus norvegicus [1] is 75.4%.

With `COC(=O)[C@H](c1ccccc1Cl)N1CCc2sc(OC(=O)N(C)C)cc2C1`, in the series with Rattus norvegicus [1], the Activity is given as 67.7%.

In the case of `COC(=O)[C@H](c1ccccc1Cl)N1CCc2sc(OC(=O)N3CCCC3)cc2C1`, the Activity with Rattus norvegicus [1] is reported as 80.9%.

`COC(=O)[C@H](c1ccccc1)N1CCc2sc(OC(C)=O)cc2C1`: the Activity in the series on Rattus norvegicus [1] stood at 81.1%.

`COC(=O)[C@H](c1ccccc1F)N1CCc2sc(OC(C)=O)cc2C1`: the Activity with Rattus norvegicus [1] is given as 62.9%.

For the compound `COC(=O)[C@@H](c1ccccc1Cl)N1CCc2sc(OC(C)=O)cc2C1`, the Activity in the series on Rattus norvegicus [1] is given as 68.4%.

On to `COC(=O)C(c1ccccc1Cl)N1CCc2sc(OC(C)=O)cc2C1` (racemic), for which the Activity in the series with Rattus norvegicus [1] is on record as 63.7%.

Turning to `COC(=O)[C@H](c1ccccc1Cl)N1CCc2sccc2C1.O=S(=O)(O)O` [CLOPIDOGREL BISULFATE], the Activity in the series with Rattus norvegicus [1] stood at 73.7%.

As to `COC(=O)[C@H](c1ccccc1Cl)N1CCC2SC(=O)C=C2C1` (stereo not given in full) [CLOPIDOGREL THIOLACTONE], in the series on Rattus norvegicus [1], the Activity was 48.6%.

One may read the Tmax as the time from dosing to the highest level. What is called AUC is the area under the concentration-time curve, a measure of exposure. Usually Cmax stands for the peak of the concentration-time curve. Turning to `COC(=O)[C@H](c1ccccc1Cl)N1CCc2sccc2C1` [CLOPIDOGREL], the Tmax in the series on Rattus norvegicus [2] was 0.583 h. Also, the Drug metabolism result with Liver microsomes [3], in the series on Liver microsomes [4], in the series with Liver microsomes [5], in the series with Liver microsomes [6] and in the series on Liver microsomes [10] was “Active” throughout. This compound showed an AUC in the series with Rattus norvegicus [7] of 32.2 ng·h/mL. Moreover, the t1/2 in the series on Rattus norvegicus [8] was determined as 2.48 h. Also, the Cmax with Rattus norvegicus [9] was determined as 6.93 ng/mL.

As for `CC(=O)Oc1cc2c(s1)CCN(C(C(=O)C1CC1)c1ccccc1F)C2` (stereo not given) [PRASUGREL], the Activity in the series on Rattus norvegicus [1] was determined as 32.1%.

Broadly, the MTD is the largest dose that counted as tolerated. As usually defined, the NOAEL is the highest dose or exposure tested at which no adverse effect was seen. With `COC(=O)[C@H](c1ccccc1Cl)N1CCc2sc(OC(C)=O)cc2C1` [SUMECIGREL], the Tmax in the series on Rattus norvegicus [2] was determined as 1.17 h. Moreover, the Activity result is “Non-toxic” in the series on Mus musculus [11], “Toxic” with Mus musculus [14], 34.6% in the series on Rattus norvegicus [1] and “Non-toxic” in the series with Mus musculus [15]. For the same compound, in [12], the MTD is over 2000 mg/kg. In series [13], the NOAEL stood at 300 mg/kg. Besides, the Drug metabolism entry in the series with Liver microsomes [3], in the series on Liver microsomes [4], in the series with Liver microsomes [5], in the series with Liver microsomes [6] and with Liver microsomes [10] was “Active” each time. The AUC with Rattus norvegicus [7] was 211 ng·h/mL. Also, in the series on Rattus norvegicus [8], the t1/2 was 2.19 h. The Cmax in the series with Rattus norvegicus [9] was 67.2 ng/mL.

For the origin of these results see ChEMBL document CHEMBL2040847, “Overcoming clopidogrel resistance: discovery of vicagrel as a highly potent and orally bioavailable antiplatelet agent” (J Med Chem, 2012).
